From ChEMBL document CHEMBL3526062, “Role of human UDP-glucuronosyltransferases in the biotransformation of the triazoloacridinone and imidazoacridinone antitumor agents C-1305 and C-1311: highly selective substrates for UGT1A10” (Drug Metab Dispos, 2012)

Legend:
[1] = target: T1, UDP-glucuronosyltransferase 1A9 (Homo sapiens, UniProt O60656); assay: Drug metabolism assessed as human recombinant UGT1A9-mediated compound formation treated with C-1311 for 60 mins by ESI-MS/UV-vis spectroscopy in presence of 3 mM UDP-GlcUA; format: ADME; conditions: recombinant enzyme, 1 h
T1 sequence (O60656 whole entry): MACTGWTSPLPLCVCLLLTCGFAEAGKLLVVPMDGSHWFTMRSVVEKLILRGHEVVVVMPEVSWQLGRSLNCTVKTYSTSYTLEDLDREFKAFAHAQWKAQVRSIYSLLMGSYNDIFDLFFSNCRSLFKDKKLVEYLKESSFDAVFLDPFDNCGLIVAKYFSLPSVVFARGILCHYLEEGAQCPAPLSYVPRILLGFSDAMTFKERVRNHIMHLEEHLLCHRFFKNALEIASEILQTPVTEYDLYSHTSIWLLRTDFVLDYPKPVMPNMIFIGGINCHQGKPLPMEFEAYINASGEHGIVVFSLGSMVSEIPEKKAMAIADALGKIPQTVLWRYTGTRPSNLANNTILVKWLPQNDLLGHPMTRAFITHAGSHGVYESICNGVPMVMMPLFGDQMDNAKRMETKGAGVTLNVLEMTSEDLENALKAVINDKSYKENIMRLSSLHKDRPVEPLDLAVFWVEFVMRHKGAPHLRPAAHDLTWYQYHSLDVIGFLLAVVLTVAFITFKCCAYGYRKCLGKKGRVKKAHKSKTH

[2] = target: T2, UDP-glucuronosyltransferase 1A7 (Homo sapiens, UniProt Q9HAW7); assay: Drug metabolism assessed as human recombinant UGT1A7-mediated compound formation treated with C-1305 for 60 mins by ESI-MS/UV-vis spectroscopy in presence of 3 mM UDP-GlcUA; format: ADME; conditions: recombinant enzyme, 1 h
T2 sequence (Q9HAW7 whole entry): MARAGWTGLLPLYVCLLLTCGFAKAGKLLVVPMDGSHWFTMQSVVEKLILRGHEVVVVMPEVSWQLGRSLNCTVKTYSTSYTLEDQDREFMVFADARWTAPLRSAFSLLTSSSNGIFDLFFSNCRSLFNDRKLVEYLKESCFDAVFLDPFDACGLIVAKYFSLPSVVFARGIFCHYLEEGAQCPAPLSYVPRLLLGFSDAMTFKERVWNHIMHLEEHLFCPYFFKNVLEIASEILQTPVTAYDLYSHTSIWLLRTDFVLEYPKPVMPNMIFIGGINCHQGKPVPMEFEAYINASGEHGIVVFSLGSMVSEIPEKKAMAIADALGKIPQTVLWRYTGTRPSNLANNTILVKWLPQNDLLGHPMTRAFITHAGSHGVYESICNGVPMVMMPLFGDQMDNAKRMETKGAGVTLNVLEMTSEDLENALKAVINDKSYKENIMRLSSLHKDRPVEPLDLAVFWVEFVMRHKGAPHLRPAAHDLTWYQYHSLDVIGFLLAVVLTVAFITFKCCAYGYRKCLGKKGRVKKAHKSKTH
Summary of the method: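 His-tagged recombinant human UGT expressed in baculovirus-infected insect cells, levels normalized by anti-His Western blot; 5 μg membrane protein incubated 60 min at 37°C in […] pH 7.4, 5 mM MgCl2, 5 mM saccharolactone, 2% DMSO, substrate 100 or 200 μM; started with UDP-GlcUA; ethanol stop, centrifuged; supernatant by reversed-phase HPLC-UV/ESI-MS; glucuronide confirmed by β-glucuronidase hydrolysis; triplicate.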

[3] = Drug metabolism in human intestinal microsomes assessed as metabolite formation treated with C-1305 for 60 mins by ESI-MS/UV-vis spectroscopy in presence of 3 mM UDP-GlcUA; format: ADME, Intestine, Microsome; conditions: 1 h
Summary of the method: (§1)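 Recombinant human UGT1A1 or UGT1A9 (5 μg protein), or single-donor human liver or intestinal microsomes (20 μg), incubated in Tris-HCl pH 7.4 with 5 mM MgCl2, 5 mM saccharolactone, 2% DMSO and 100 or 200 μM substrate. Started with UDP-GlcUA, 60 min at 37°C, in triplicate. Product identified by HPLC with positive-ion ESI-MS and UV/Vis spectra, and confirmed by β-glucuronidase hydrolysis.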

[4] = target: T3, UDP-glucuronosyltransferase 1A1 (Homo sapiens, UniProt P22309); assay: Drug metabolism assessed as human recombinant UGT1A1-mediated compound formation treated with C-1305 for 60 mins by ESI-MS/UV-vis spectroscopy in presence of 3 mM UDP-GlcUA; format: ADME; conditions: recombinant enzyme, 1 h; summary of the method: as §1
T3 sequence (P22309 whole entry): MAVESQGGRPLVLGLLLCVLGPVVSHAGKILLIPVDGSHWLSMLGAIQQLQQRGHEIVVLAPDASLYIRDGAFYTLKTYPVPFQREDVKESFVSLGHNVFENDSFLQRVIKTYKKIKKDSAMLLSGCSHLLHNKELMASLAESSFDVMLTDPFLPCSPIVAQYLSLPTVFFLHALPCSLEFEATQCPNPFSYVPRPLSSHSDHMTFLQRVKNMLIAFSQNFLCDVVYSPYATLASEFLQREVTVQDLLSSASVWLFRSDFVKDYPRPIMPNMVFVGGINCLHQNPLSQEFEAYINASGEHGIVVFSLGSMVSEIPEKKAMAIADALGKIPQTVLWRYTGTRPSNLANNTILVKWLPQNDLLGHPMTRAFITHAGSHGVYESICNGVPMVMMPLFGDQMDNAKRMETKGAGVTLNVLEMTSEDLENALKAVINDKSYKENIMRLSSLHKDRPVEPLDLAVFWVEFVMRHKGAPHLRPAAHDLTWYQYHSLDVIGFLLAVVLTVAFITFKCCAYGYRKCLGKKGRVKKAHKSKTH

| Compound | Drug metabolism [1] | Drug metabolism [2] | Drug metabolism [3] | Drug metabolism [4] |
| --- | --- | --- | --- | --- |
| CCN(CC)CCNc1ccc2ncn3c4ccc(O)cc4c(=O)c1c23 [C-1311] | metabolite_detected | – | – | – |
| CN(C)CCCNc1ccc2nnn3c4ccc(O)cc4c(=O)c1c23 | – | metabolite_detected | metabolite_detected | metabolite_detected |
